Data on 8 molecules can be found in publication PMC4807855 (Bioorganic & medicinal chemistry, 2014).

In data set [1] the target is T1, PfENR (Plasmodium falciparum, UniProt Q9BJJ9). The data set is described as follows: PfENR substrate kinetics. Conditions: without NAD+ preincubation; for Km / kcat: substrate varied, other substrate held constant. The format is biochemical.
Data set [2] deals with T1, PfENR. The data set is described as follows: PfENR continuous inhibition assay. Format: biochemical. Conditions: for PfENR inhibition in real-time assay: 25 μM of each candidate inhibitor, with and without NAD+ preincubation.
In data set [3] the test system is whole-cell blood-stage P. falciparum. Conditions: at 1 μM, cell culture; ref 33 (printed 32); cited from earlier work.
In data set [4] the test system is chloroquine-sensitive P. falciparum NF. Conditions: read-out: whole-cell IC50; cited from earlier work.
Data set [5] has as its target T1, PfENR. Kind of data set: Reversibility of celastrol binding. The format is biochemical. Conditions: incubation at 5 times the IC50 (15 μM), 45 min, 25 °C.
Data set [6] deals with iodoacetamide-treated PfENR (Plasmodium falciparum, UniProt Q9BJJ9). The data set is described as follows: Celastrol inhibition of iodoacetamide-treated PfENR. Format: biochemical. The following applies: celastrol 50 μM. The procedure, abridged:
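PfENR alkylated with 1 mM iodoacetamide in 100 mM ammonium bicarbonate, 60 min, 25 °C, dark; excess reagent removed by desalting column. Treated enzyme preincubated 45 min at 25 °C with test compound (final 50 μM), 50 μM NAD+, 20 mM Tris/HCl pH 7.4, 150 mM NaCl and 0.01% Triton-X. Activity tested with and without DMSO (5% of volume).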

The nature of data set [7]: Solubility under assay conditions. Format: physicochemical. The following applies: PfENR assay reaction mixture.
Data set [8] has as its target T1, PfENR. Conditions: cited from earlier work.

Where a name gives a salt, the structure may show the parent alone.

As a reminder, the Km is the concentration of substrate that gives half-maximal velocity. The term kcat denotes the maximal rate divided by the concentration of active sites. In general, IC50 refers to the concentration that inhibits the measured activity by half. As a reminder, the Ki is a measure of affinity in units of concentration, obtained from inhibition or displacement. As a reminder, the solubility is the dissolved amount per volume that the medium holds.

On to `NC(=O)C1=CN([C@@H]2O[C@H](COP(=O)(O)OP(=O)(O)OC[C@H]3O[C@@H](n4cnc5c(N)ncnc54)[C@H](O)[C@@H]3O)[C@@H](O)[C@H]2O)C=CC1` [NADH], for which, on PfENR [1], the Michaelis-Menten constant (Km) is 240 ± 40 µM and the catalytic constant (kcat) was 3.8 ± 1.0 s⁻¹.
For `C/C=C/C/C=C/CCC(=O)[C@H]1O[C@H]1C(N)=O` [cerulenin (CR), cerulenin], the “PfENR inhibition in real-time assay” value at PfENR [2] was “no PfENR inhibition”.
For the molecule `CC1=C(O)C(=O)C=C2C1=CC=C1[C@@]2(C)CC[C@@]2(C)[C@@H]3C[C@](C)(C(=O)O)CC[C@]3(C)CC[C@]12C` [compound 1, celastrol], the “growth inhibition of whole-cell blood-stage P. falciparum” value in data set [3] is recorded as ≥ 70%. Besides, the concentration for half-maximal inhibition (IC50) is 560 µM in data set [4]; 3.4 µM at PfENR [2] (IC50, PfENR inhibition, in the presence of 0.01% Triton-X); ~5 µM on PfENR [2] (IC50 against PfENR (summary statement)); 5.9 µM at PfENR [2] (average IC50, PfENR inhibition, with NAD+ preincubation (50 μM, 45 min, 25 °C)); 4.7 µM against PfENR [2] (average IC50, PfENR inhibition, without NAD+ preincubation). In addition, the “IC50 against PfENR (summary statement)” value on PfENR [2] is listed as “low-micromolar range”. On PfENR [2], this molecule yielded a Ki of 5.3 µM. Also, the inhibition mechanism entry against PfENR [2] (varied crotonyl-CoA at fixed NADH) was “noncompetitive inhibition”. Further, on PfENR [5], the “PfENR activity after incubation with inhibitor and 100-fold dilution” value was “identical to the DMSO control”. For the same molecule, the “inhibition of iodoacetamide-treated PfENR” value in data set [6] was “comparable to that of the untreated protein”.
Take `CC[C@@]1(O)C[C@H](O[C@H]2C[C@H](N(C)C)[C@H](O[C@H]3C[C@H](O)[C@H](O[C@H]4CCC(=O)[C@H](C)O4)[C@H](C)O3)[C@H](C)O2)c2c(cc3c(c2O)C(=O)c2c(O)cccc2C3=O)[C@H]1C(=O)OC` [compound 2, aclacinomycin A (aclarubicin)]: the “PfENR inhibition in real-time assay” value on PfENR [2] is “increase in absorbance relative to the DMSO and cerulenin controls”. The solubility in data set [7] is ≤ 25 µM.
With `CC(C)=CCC[C@]1(C)C=Cc2c(O)c3c(c(CC=C(C)C)c2O1)O[C@]12C(=C[C@@H]4C[C@H]1C(C)(C)O[C@@]2(C/C=C(/C)C(=O)O)C4=O)C3=O` [compound 4, gambogic acid], the “PfENR inhibition in real-time assay” value at PfENR [2] was “no ENR inhibition”.
Turning to `C/C=C/C(=O)SCCNC(=O)CCNC(=O)[C@H](O)C(C)(C)COP(=O)(O)OP(=O)(O)OC[C@H]1O[C@@H](n2cnc3c(N)ncnc32)[C@H](O)[C@@H]1OP(=O)(O)O` [crotonyl-CoA, crotonyl coenzyme A trilithium salt], on PfENR [1], the Michaelis-Menten constant (Km) stood at 170 ± 60 µM, the kcat was 1.0 ± 0.2 s⁻¹ and the kcat/Km ratio was found to be 6000 ± 1100 M⁻¹ s⁻¹.
As to `Oc1cc(Cl)ccc1Oc1ccc(Cl)cc1Cl` [triclosan (TCL), triclosan], the “PfENR inhibition in real-time assay” value at PfENR [2] was “no change in NADH consumption”. Moreover, the “PfENR inhibitor potency (literature)” value at PfENR [8] is listed as “picomolar”.
As for dihydroergotoxine [compound 3], on PfENR [2], the “PfENR inhibition in real-time assay” value was “no ENR inhibition”.
